This is an account of results in ChEMBL document CHEMBL1177802, “Novel semicarbazones based 2,5-disubstituted-1,3,4-oxadiazoles: one more step towards establishing four binding site pharmacophoric model hypothesis for anticonvulsant activity” (Bioorg Med Chem Lett, 2010).

Active and inactive are the calls of the source.

The test system of series [1] is Rattus norvegicus. Briefly: Anticonvulsant activity against subcutaneous strychnine-induced seizures in Wistar rat at 300 mg/kg, ip after 0.5 hrs. Further details: dose 300 mg/kg. The class given is functional, organism-based. Summed up: (§1)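 Rats; subcutaneous strychnine-induced seizure model with compounds given intraperitoneally at 30, 100 and 300 mg/kg. Activity is checked at 0.5 h and 4.0 h and recorded as the minimal dose active in at least half of the animals. Absence of activity is judged at the 300 mg/kg maximum.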

Series [2] deals with Mus musculus. Nature of the series: Anticonvulsant activity against subcutaneous pentylenetetrazole-induced seizures in Swiss albino mouse at 300 mg/kg, ip after 4 hrs. The class given is functional, organism-based. On the set-up: dose 300 mg/kg. Summed up:
(§2)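 Mice; subcutaneous pentylenetetrazole seizure screen after ip dosing at 30, 100 and 300 mg/kg, read 0.5 and 4.0 h post-dose. Scored as the lowest dose protecting at least half of the animals. Absence of activity is judged at the 300 mg/kg maximum.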

Series [3] deals with Mus musculus. Nature of the series: Anticonvulsant activity against maximal electroshock-induced seizures in Swiss albino mouse at 300 mg/kg, ip after 4 hrs. The class given is functional, organism-based. Further details: dose 300 mg/kg. Summed up: (§3)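 Mice; compounds given ip at 30, 100 and 300 mg/kg and tested in the maximal electroshock seizure model at 0.5 and 4.0 h after dosing. Read-out is the minimal dose giving protection in half or more of the animals. Absence of activity is judged at the 300 mg/kg maximum.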
A general note: Protection in the maximal electroshock model is a classic sign of anticonvulsant action.

For series [4], the system named is Mus musculus. Briefly: Anticonvulsant activity against subcutaneous pentylenetetrazole-induced seizures in Swiss albino mouse at 300 mg/kg, ip after 0.5 hrs. Further details: dose 300 mg/kg. The class given is functional, organism-based. Put shortly:
as §2

The test system of series [5] is Mus musculus. Briefly: Neurotoxicity in ip dosed Swiss albino mouse assessed as minimum dose required to cause toxicity after 0.5 hrs. The series is classed as organism-based. The note with it: in vivo. Summed up: (§4)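 Acute neurotoxicity by rotorod test in mice given 30, 100 and 300 mg/kg ip, assessed 0.5 and 4.0 h after dosing. Reported as the minimal dose producing the effect in half or more of the animals. Absence of activity is judged at the 300 mg/kg maximum.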

Series [6] deals with Mus musculus. Nature of the series: Anticonvulsant activity against maximal electroshock-induced seizures in Swiss albino mouse at 300 mg/kg, ip after 0.5 hrs. On the set-up: dose 300 mg/kg. The class given is functional, organism-based. Put shortly: as §3
Series [7] concerns Rattus norvegicus. Nature of the series: Anticonvulsant activity against subcutaneous strychnine-induced seizures in ip dosed Wistar rat assessed as minimum effective dose after 4 hrs. The series is classed as functional. The settings on record: read-out: MED. Put shortly:
as §1

In series [8] the test system is Mus musculus. Briefly: Neurotoxicity in Swiss albino mouse at 300 mg/kg, ip after 4 hrs. The class given is toxicity, organism-based. Further details: dose 300 mg/kg, route intraperitoneal. The note with it: in vivo. Put shortly:
as §4

For series [9], the system named is Mus musculus. Nature of the series: Anticonvulsant activity against subcutaneous pentylenetetrazole-induced seizures in ip dosed Swiss albino mouse assessed as minimum effective dose after 0.5 hrs. The class given is functional. The settings on record: read-out: MED. Put shortly: as §2
The subject of series [10] is Rattus norvegicus. Briefly: Anticonvulsant activity against subcutaneous strychnine-induced seizures in Wistar rat at 300 mg/kg, ip after 4 hrs. On the set-up: dose 300 mg/kg. The series is classed as functional, organism-based. Put shortly:
as §1

Series [11] concerns Mus musculus. Nature of the series: Anticonvulsant activity against maximal electroshock-induced seizures in ip dosed Swiss albino mouse assessed as minimum effective dose after 4 hrs. The series is classed as functional. The settings on record: read-out: MED. Summed up: as §3
Series [12] deals with Mus musculus. Briefly: Neurotoxicity in ip dosed Swiss albino mouse assessed as minimum dose required to cause toxicity after 4 hrs. The class given is organism-based. The settings on record: in vivo. Put shortly: as §4
The test system of series [13] is Mus musculus. Briefly: Anticonvulsant activity against maximal electroshock-induced seizures in ip dosed Swiss albino mouse assessed as minimum effective dose after 0.5 hrs. The class given is functional. The settings on record: read-out: MED. Summed up:
as §3

In series [14] the test system is Mus musculus. Nature of the series: Anticonvulsant activity against subcutaneous pentylenetetrazole-induced seizures in ip dosed Swiss albino mouse assessed as minimum effective dose after 4 hrs. The class given is functional. The settings on record: read-out: MED. Summed up:
as §2

Series [15] deals with Rattus norvegicus. Briefly: Anticonvulsant activity against subcutaneous strychnine-induced seizures in ip dosed Wistar rat assessed as minimum effective dose after 0.5 hrs. The class given is functional. The settings on record: read-out: MED. Summed up: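 Rats given 30, 100 or 300 mg/kg ip and challenged with subcutaneous strychnine. Protection was read at 0.5 and 4.0 h after dosing. The value is the minimal dose that gave activity in half or more of the animals; no activity at 300 mg/kg was the highest-dose cut-off.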

In series [16] the test system is Mus musculus. Nature of the series: Neurotoxicity in Swiss albino mouse at 300 mg/kg, ip after 0.5 hrs. The class given is toxicity, organism-based. On the set-up: dose 300 mg/kg, route intraperitoneal. The note with it: in vivo. Put shortly: as §4
Series [17] relates to Rattus norvegicus. Briefly: Anticonvulsant activity against maximal electroshock-induced seizures in Wistar rat at 30 mg/kg, po after 0.25 hrs. The series is classed as functional, organism-based. Further details: dose 30 mg/kg. Put shortly:
(§5)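 Rats dosed orally at 30 mg/kg; maximal electroshock protection scored at 0.25, 0.5, 1, 2 and 4 h. Result is given as the number of protected rats out of four.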

The subject of series [18] is Rattus norvegicus. Nature of the series: Anticonvulsant activity against maximal electroshock-induced seizures in Wistar rat at 30 mg/kg, po after 2 hrs. On the set-up: dose 30 mg/kg. The series is classed as functional, organism-based. Summed up:
as §5

Series [19] concerns Rattus norvegicus. Nature of the series: Neurotoxicity in Wistar rat at 30 mg/kg, po after 1 hr. The class given is toxicity, organism-based. On the set-up: dose 30 mg/kg, route oral. The settings on record: in vivo. Summed up: (§6)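 Oral dosing in rats at 30 mg/kg, neurotoxicity (rotorod) scored at 0.25, 0.5, 1, 2 and 4 h post-administration. Counts are out of four rats per time point.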

Series [20] deals with Rattus norvegicus. Briefly: Increase in GABA level in Wistar rat midbrain assessed per mg of tissue at 100 mg/kg, ip after 2 hrs. The class given is functional. The note with it: route intraperitoneal. Put shortly:
(§7)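 Rats given 100 mg/kg ip and killed by decapitation 2 h later. Midbrain, medulla oblongata and cerebellum are placed separately in ice-cold 80% ethanol and processed for GABA, expressed per 100 mg tissue. Reference drug clobazam is given at 30 mg/kg ip. Values are mean ± SEM of six rats.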

In series [21] the test system is Rattus norvegicus. Briefly: Increase in GABA level in Wistar rat medulla oblangata assessed per mg of tissue at 100 mg/kg, ip after 2 hrs. The class given is functional, Medulla oblongata. The note with it: route intraperitoneal. Summed up:
as §7

The test system of series [22] is Rattus norvegicus. Briefly: Neurotoxicity in Wistar rat at 30 mg/kg, po after 0.5 hrs. The class given is toxicity, organism-based. On the set-up: dose 30 mg/kg, route oral. The settings on record: in vivo. Summed up:
as §6

The subject of series [23] is Rattus norvegicus. Nature of the series: Increase in GABA level in Wistar rat cerebellum assessed per mg of tissue at 100 mg/kg, ip after 2 hrs. The settings on record: route intraperitoneal. The class given is functional. Put shortly: as §7
In series [24] the test system is Rattus norvegicus. Nature of the series: Anticonvulsant activity against maximal electroshock-induced seizures in Wistar rat at 30 mg/kg, po after 1 hr. On the set-up: dose 30 mg/kg. The series is classed as functional, organism-based. Put shortly:
as §5

Series [25] has as its system Rattus norvegicus. Briefly: Neurotoxicity in Wistar rat at 30 mg/kg, po after 4 hrs. The class given is toxicity, organism-based. Further details: dose 30 mg/kg, route oral. The note with it: in vivo. Put shortly: as §6
Series [26] relates to Rattus norvegicus. Nature of the series: Neurotoxicity in Wistar rat at 30 mg/kg, po after 0.25 hrs. The series is classed as toxicity, organism-based. On the set-up: dose 30 mg/kg, route oral. The note with it: in vivo. Put shortly:
as §6

In the case of `COc1cc(/C=N\NC(=O)Nc2nnc(COc3ccc4ccccc4c3)o2)ccc1O`, the MED entry in the series with Rattus norvegicus [1], with Mus musculus [2], in the series with Mus musculus [3], with Mus musculus [4] and with Mus musculus [6] was “inactive” throughout. The Activity with Mus musculus [5] is 300 mg/kg; in the series on Mus musculus [8] it was “Non-toxic”. Moreover, the minimal effective dose in the series with Rattus norvegicus [7] came out at 300 mg/kg.
On to `NC(=O)N1c2ccccc2C=Cc2ccccc21` [CARBAMAZEPINE], for which the MED entry with Rattus norvegicus [1] and with Rattus norvegicus [10] was “inactive” in each case. For the same compound, the minimal effective dose worked out at 100 mg/kg with Mus musculus [9], 100 mg/kg in the series on Mus musculus [11], 30 mg/kg with Mus musculus [13] and 300 mg/kg in the series on Mus musculus [14]. The results for the Activity in the series on Mus musculus [5] and in the series on Mus musculus [12] were 100 mg/kg and 300 mg/kg, respectively.
For `O=C(NN=C(c1ccccc1)c1ccccc1)Nc1nnc(COc2ccc3ccccc3c2)o1`, the MED result with Rattus norvegicus [1], in the series on Mus musculus [2], with Mus musculus [4], in the series with Rattus norvegicus [10] and in the series with Mus musculus [6] was “inactive” each time. The Activity with Mus musculus [5] was 300 mg/kg; in the series with Mus musculus [8] it was “Non-toxic”. Also, the minimal effective dose in the series with Mus musculus [11] turned out to be 300 mg/kg.
As for `CCC1(C)CC(=O)NC1=O` (stereo not drawn) [ETHOSUXIMIDE], the minimal effective dose with Mus musculus [9] is 100 mg/kg; in the series with Rattus norvegicus [15], 300 mg/kg; with Mus musculus [14], 300 mg/kg. The MED result with Mus musculus [3], with Rattus norvegicus [10] and in the series with Mus musculus [6] was “inactive” each time. The Activity entry in the series with Mus musculus [16] and in the series on Mus musculus [8] was “Non-toxic” in each case.
Take `O=C1NC(=O)C(c2ccccc2)(c2ccccc2)N1` [PHENYTOIN]: the MED entry in the series on Rattus norvegicus [1], in the series with Mus musculus [2] and with Mus musculus [4] was “inactive” in each case. Further, the Activity in the series on Mus musculus [5] and in the series on Mus musculus [12] was 100 mg/kg in each case. Besides, the minimal effective dose worked out at 30 mg/kg in the series with Mus musculus [11], 100 mg/kg with Rattus norvegicus [7] and 30 mg/kg in the series on Mus musculus [13].
For the compound `C/C(=N/NC(=O)Nc1nnc(COc2ccc3ccccc3c2)o1)c1ccc([N+](=O)[O-])cc1`, the MED entry with Rattus norvegicus [1] and in the series on Mus musculus [4] was “inactive” each time. For the same compound, the outcome in the series with Rattus norvegicus [17], with Rattus norvegicus [18] and in the series on Rattus norvegicus [24] was inactive. Further, the Activity entry in the series on Rattus norvegicus [19] is “Non-toxic”; in the series on Rattus norvegicus [20] it was 45.5 µg; in the series on Rattus norvegicus [21], 40.42 µg; in the series with Rattus norvegicus [22], “Non-toxic”; in the series on Rattus norvegicus [23], 27.56 µg; with Rattus norvegicus [25] it was “Non-toxic”. Also, the Activity result with Mus musculus [16], in the series with Mus musculus [8] and with Rattus norvegicus [26] was “Non-toxic” each time. Besides, the minimal effective dose in the series with Mus musculus [11] came to 300 mg/kg; with Rattus norvegicus [7], 300 mg/kg; in the series with Mus musculus [13], 100 mg/kg; with Mus musculus [14], 300 mg/kg.
